Measured values: PubChem BioAssay
Results filed as inconclusive are left out.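 The calls were made as follows, unless noted: active = inhibition over a set limit, the all-compound mean plus 3 SD, in both replicate runs; inconclusive = over that limit in just one replicate run; inactive = at or under that limit in both runs.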

How the values were obtained:
[1] = S. cerevisiae growth inhibition in permissive medium (OD615), pilot counter-assay for S. cerevisiae lifespan shortening project, permissive growth control (AID 705;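 active = growth inhibition above 25% in both replicates, a cutoff set 3 SD above the mean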); details: OD615, 24 h, at 10 µM, active compounds read high
Summary of the method: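 Timing: 24 h exposure, 30 °C / Material: Saccharomyces cerevisiae strain carrying genetically modified DeaD replicative-lifespan system / Signal: OD at 615 nm / Compound: 10 µM single dose, 0.25% DMSO / Medium: SC raffinose/galactose permissive medium / Evaluation: reduction in yeast growth (OD615)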

[2] = S. cerevisiae growth inhibition in restrictive medium, OD615, pilot screen, restrictive growth control, yeast lifespan reduction project (AID 706;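 active = growth inhibition above a set limit, 3 SD over mean compound inhibition, in both replicates, cut at about 43% in these data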;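 also: modified DeaD lifespan yeast strain shifted to restrictive glucose medium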); details: OD615, 48 h, at 10 µM, active compounds read high
Summary of the method: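 System: Engineered S. cerevisiae DeaD strain | Detection: OD615 | Buffer or medium: CSMM-D glucose medium | Doses: 10 µM compound, 0.25% DMSO | Timing: 4 h pre-growth plus 48 h compound exposure, 30 °C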

[3] = doxorubicin toxicity protection in MRP-1 cells – H69AR cells, CellTiter-Glo, duplicate, MRP-1 activator project, pilot screen (AID 807;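 active = viability increase at or above a cutoff of the median across tested compounds plus 3 SD, cut at about 8.5% in these data, passing the limit was not always enough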;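 also: compound pretreatment 18-22 h then 72 h combined with doxorubicin; 0% = doxorubicin alone and 100% = vehicle without doxorubicin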); details: H69AR viability with doxorubicin, CellTiter-Glo luminescence; at 10 µM; active compounds read high
[4] = viability of HCT116 without oncogenic beta-catenin – human colon tumor cells, pilot screen (AID 823;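 active = cell viability at or below a set limit in both duplicate runs, the limit being the all-compound median minus 4 SD, cut at about 23% in these data, passing the limit was not always enough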;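 also: 0% = wells killed by 20 µM Hyamine and 100% = untreated DMSO cell wells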); details: HCT116 beta-catenin knockout viability, CellTiter-Glo, 60 h; at 10 µM; active compounds read low
[5] = viability of PTEN-null HCT116 cells – cell-based, HCT116 clonal line, CellTiter-Glo, pilot screen (AID 824;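 active = viability at or below 27.92% in each of two runs, the all-compound median minus 4 SD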;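 also: 0% = 20 µM Hyamine control and 100% = vehicle cell control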); details: HCT116 PTEN-deleted viability, 60 h, at 10 µM, active compounds read low
[6] = RAM pathway blockade in budding yeast – dse1pr::URA3 reporter, 5-FOA selection, pilot screen (AID 869);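 also: 0% = DMSO wells with no growth and 100% = 10 µM 1-NA-PP1 with full growth; RAM network block rescues cells from 5-FOA so hits raise OD615 growth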; details: S. cerevisiae dse1pr::URA3 5-FOA growth, OD615, 2 d; at 10 µM; active compounds read high; strain carries analog-sensitive mutant Cbk1 kinase
[7] = RAM signaling pathway blockade in yeast – S. cerevisiae, Pdr1DBD-CYC8 efflux-inhibited sensitized strain, primary screen (AID 1298;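 active = RAM network inhibition above 8.4% in each of two replicates, 3 SD over the compound average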;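 also: 0% = DMSO untreated cells without growth and 100% = 10 µM 1-NA-PP1 full growth; higher means more yeast growth rescued from 5-FOA killing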); details: S. cerevisiae cbk1-as DSE1-URA3 strain, 5-FOA growth OD615, 2 d; at 50 µM; active compounds read high

Cc1ccc(-n2nnc3c(=O)n(Cc4cccc(C)c4)cnc32)cc1
inactive: growth inhibition [1] -5.14% | growth inhibition [2] -6.1% | viability increase [3] 1.15% | viability [4] 99.9% | viability [5] 93.7% | inhibition [6] 2.65% | RAM network inhibition [7] 1.34%

CCOC(=O)C1CCN(C(=O)COc2cc(C)c(Br)c(C)c2)CC1
inactive: growth inhibition [1] -2.41% | growth inhibition [2] -16.5% | viability increase [3] -3.43% | viability [4] 94.4% | viability [5] 85.3% | inhibition [6] 1.47% | RAM network inhibition [7] 1.59%

COCCN1Cc2cccc(C(=O)NCc3cccnc3)c2C1=O
inactive: growth inhibition [1] 3.25% | growth inhibition [2] 10.2% | viability increase [3] 0.03% | viability [4] 111% | viability [5] 101% | inhibition [6] 3.75% | RAM network inhibition [7] 0.51%

O=C(/C=C\Nc1ccccn1)c1ccc(Cl)cc1
inactive: growth inhibition [1] -7.61% | growth inhibition [2] -36.4% | viability increase [3] 0.28% | viability [4] 83.5% | viability [5] 81.7% | inhibition [6] 2.68% | RAM network inhibition [7] 8.82%

O=C(Cn1ncc2c1-c1ccccc1OC2)N(Cc1ccco1)C1CCCCC1
inactive: growth inhibition [1] 0.715% | growth inhibition [2] -5.62% | viability increase [3] -2.69% | viability [4] 78.5% | viability [5] 74.9% | inhibition [6] 2.08% | RAM network inhibition [7] 3.96%

Cc1ccc(-n2c(SCC(=O)Nc3cc(C)on3)nc3c(c2=O)SC(C)C3)cc1 (configuration not stated)
inactive: growth inhibition [1] -1.77% | growth inhibition [2] -14.4% | viability increase [3] -2.56% | viability [4] 87.5% | viability [5] 88.4% | inhibition [6] 0.5% | RAM network inhibition [7] 2.13%

CC1(C)CC(=O)N(CC(=O)O)c2ccccc2S1(=O)=O
inactive: growth inhibition [1] -4.39% | growth inhibition [2] 4.7% | viability increase [3] -0.77% | viability [4] 99.8% | viability [5] 96.3% | inhibition [6] 1.42% | RAM network inhibition [7] 4.48%

CCOC(=O)N1CCN(C(=O)CN(c2cc(C(F)(F)F)ccc2Cl)S(C)(=O)=O)CC1
inactive: growth inhibition [1] 0.24% | growth inhibition [2] 9.28% | viability increase [3] -1.79% | viability [4] 103% | viability [5] 99% | inhibition [6] -0.91% | RAM network inhibition [7] -0.25%

CC1=C(C)C(=O)N(CCC(=O)O)C1=O
inactive: growth inhibition [1] -12.6% | growth inhibition [2] -20.3% | viability increase [3] -1.09% | viability [4] 95.3% | viability [5] 93.8% | inhibition [6] 1.52% | RAM network inhibition [7] 3.32%

CCOC(=O)CSc1nc(N)nc(C)c1Br
inactive: growth inhibition [1] -0.46% | growth inhibition [2] -3.4% | viability increase [3] -2.62% | viability [4] 103% | viability [5] 104% | inhibition [6] 0.49% | RAM network inhibition [7] 0.51%

Cn1c(C(=O)N2CCN(Cc3ccccc3)CC2)cc2c(=O)n(C)c3ccccc3c21
inactive: growth inhibition [1] 7.94% | growth inhibition [2] 3.57% | viability increase [3] -4.21% | viability [4] 74.8% | viability [5] 74.8% | inhibition [6] 0.905% | RAM network inhibition [7] 1.37%

Cc1cc(C)n2nc(SCC#N)nc2n1
inactive: growth inhibition [1] -7.25% | growth inhibition [2] -4.04% | viability increase [3] -2.41% | viability [4] 95.4% | viability [5] 95.4% | inhibition [6] 0.2% | RAM network inhibition [7] 4.36%

COc1ccc(OC)c2sc(NC(=O)C3CC3)nc12
inactive: growth inhibition [1] 1.08% | growth inhibition [2] 5.55% | viability increase [3] -3.24% | viability [4] 99.7% | viability [5] 90.3% | inhibition [6] 1.25% | RAM network inhibition [7] 6.06%

COc1ccc(CNC(=O)c2onc(C)c2Cl)cc1
inactive: growth inhibition [1] -14.2% | growth inhibition [2] -17.2% | viability increase [3] -1.96% | viability [4] 96% | viability [5] 93.7% | inhibition [6] 2.31% | RAM network inhibition [7] 4.91%

c1csc(Cc2nc(-c3ccc(-n4cccc4)cc3)no2)c1
inactive: growth inhibition [1] -6.69% | growth inhibition [2] -14.7% | viability increase [3] -0.35% | viability [4] 106% | viability [5] 93.8% | inhibition [6] 3.12% | RAM network inhibition [7] 1.65%

CCCCC(CC)CNC(=O)CCS(=O)(=O)c1cccc2nsnc12 (configuration not stated)
inactive: growth inhibition [1] -14.8% | growth inhibition [2] -21.5% | viability increase [3] -2.97% | viability [4] 85.7% | viability [5] 91.7% | inhibition [6] 3.19% | RAM network inhibition [7] 4.78%

O=C(NC1CCCCC1)C(c1ccccc1)N1CCCC1 (configuration not stated)
inactive: growth inhibition [1] 1.67% | growth inhibition [2] -3.42% | viability increase [3] -1.59% | viability [4] 96.6% | viability [5] 97.7% | inhibition [6] 1.43% | RAM network inhibition [7] 5.5%

Cc1cccc(C2Nc3ccccc3C(=O)N2CCc2ccccc2)n1 (configuration not stated)
inactive: growth inhibition [1] -10.1% | growth inhibition [2] -2.82% | viability increase [3] -2.91% | viability [4] 78.3% | viability [5] 73.5% | inhibition [6] 2.09% | RAM network inhibition [7] 7.42%

COc1cc(OC)nc(NC(=O)C(C)C)n1
inactive: growth inhibition [1] -1.12% | growth inhibition [2] 6.71% | viability increase [3] -0.57% | viability [4] 104% | viability [5] 97.3% | inhibition [6] 1.01% | RAM network inhibition [7] 4.06%

CCN1CCN(CC(=O)Nc2cccc(C)c2C)C(=O)C1=O
inactive: growth inhibition [1] -3.54% | growth inhibition [2] -7.93% | viability increase [3] -0.73% | viability [4] 99% | viability [5] 90.9% | inhibition [6] 2.46% | RAM network inhibition [7] 2.6%

CCOC(=O)c1ccc(NC(=O)C2CCN(S(=O)(=O)c3ccccc3)CC2)cc1
inactive: growth inhibition [1] -12.1% | growth inhibition [2] -10.7% | viability increase [3] -2.54% | viability [4] 66.4% | viability [5] 70.2% | inhibition [6] 1.47% | RAM network inhibition [7] 6.37%

CC(CCc1ccccc1)NC(=O)CN1CCOc2ccccc21 (configuration not stated)
inactive: growth inhibition [1] -7.73% | growth inhibition [2] -1.32% | viability increase [3] -5.58% | viability [4] 84.1% | viability [5] 83.1% | inhibition [6] 0.595% | RAM network inhibition [7] 3.72%

CCOC(=O)c1nn(-c2ccccc2)c(=O)c2c(N)scc12
inactive: growth inhibition [1] -4.99% | growth inhibition [2] -1.54% | viability increase [3] -3.93% | viability [4] 102% | viability [5] 107% | inhibition [6] 2.98% | RAM network inhibition [7] 4.03%

O=C1c2ccccc2C(O)N1Cc1ccco1 (configuration not stated)
inactive: growth inhibition [1] 5.97% | growth inhibition [2] -0.555% | viability increase [3] -2.36% | viability [4] 93.6% | viability [5] 94.6% | inhibition [6] 0.695% | RAM network inhibition [7] 0.68%

CC(=O)Nc1cccc(N(C)C)c1
inactive: growth inhibition [1] 3.45% | growth inhibition [2] 5.4% | viability increase [3] -0.76% | viability [4] 96.1% | viability [5] 105% | inhibition [6] 1.44% | RAM network inhibition [7] 1.55%

N#CCCN1CCN(S(=O)(=O)c2ccc(S(=O)(=O)N3CCCC3)cc2)CC1
inactive: growth inhibition [1] 0.995% | growth inhibition [2] 7.04% | viability increase [3] 1.73% | viability [4] 101% | viability [5] 104% | inhibition [6] 1.29% | RAM network inhibition [7] 8.15%

Cn1cnc2c1c(=O)n(Cc1ccccc1)c(=O)n2C
inactive: growth inhibition [1] -14.8% | growth inhibition [2] -14.2% | viability increase [3] -1.66% | viability [4] 106% | viability [5] 97% | inhibition [6] 3.59% | RAM network inhibition [7] 0.42%

Cc1cc(NC(=O)CN2CCCCC2C)nc2c1c(=O)oc1ccccc12 (configuration not stated)
inactive: growth inhibition [1] 4.45% | growth inhibition [2] -0.735% | viability increase [3] -0.4% | viability [4] 102% | viability [5] 95.9% | inhibition [6] 1.36% | RAM network inhibition [7] 0.77%

Cc1nc2ccc(N)cc2s1
inactive: growth inhibition [1] -15.7% | growth inhibition [2] -13.4% | viability increase [3] -2.73% | viability [4] 109% | viability [5] 112% | inhibition [6] 0.07% | RAM network inhibition [7] 1.25%

OCCN1CCN(c2ncnc3ccc(Br)cc23)CC1
inactive: growth inhibition [1] -15.5% | growth inhibition [2] 4.06% | viability increase [3] -4.77% | viability [4] 99.1% | viability [5] 96.7% | inhibition [6] -0.12% | RAM network inhibition [7] -1.2%

CC1(C)Cc2c(c(N3CCOCC3)nc3sc(C(=O)N4CCCCC4)c(N)c23)CO1
inactive: growth inhibition [1] 2.35% | growth inhibition [2] 29.3% | viability increase [3] -4.48% | viability [4] 100% | viability [5] 96.6% | inhibition [6] 2.62% | RAM network inhibition [7] 3.43%

Cn1c2c(c(=O)n(C)c1=O)C(c1cc3c(cc1Br)OCO3)CC(=O)N2 (configuration not stated)
inactive: growth inhibition [1] -4.86% | growth inhibition [2] -4.15% | viability increase [3] -0.66% | viability [4] 105% | viability [5] 99% | inhibition [6] -0.625% | RAM network inhibition [7] 4.1%

O=C(O)CCCNS(=O)(=O)c1ccc(F)cc1
inactive: growth inhibition [1] -5.7% | growth inhibition [2] -0.905% | viability increase [3] -1.33% | viability [4] 105% | viability [5] 101% | inhibition [6] 1.14% | RAM network inhibition [7] 0.11%

Cc1onc(-c2ccccc2Cl)c1C(=O)N1CCCCC1C(=O)O (configuration not stated)
inactive: growth inhibition [1] 0.56% | growth inhibition [2] -2.38% | viability increase [3] -1.22% | viability [4] 96.6% | viability [5] 98.6% | inhibition [6] 0.055% | RAM network inhibition [7] 4.06%

Nc1[nH]nc2nc(N3CCOCC3)nc(-c3ccccc3)c12
inactive: growth inhibition [1] -7.04% | growth inhibition [2] 4.65% | viability increase [3] -4.39% | viability [4] 88.2% | viability [5] 88.3% | inhibition [6] 2.38% | RAM network inhibition [7] 1.55%

Cc1sc2ncnc(NCCCO)c2c1C
inactive: growth inhibition [1] -16.1% | growth inhibition [2] -8.24% | viability increase [3] -1.72% | viability [4] 103% | viability [5] 90.5% | inhibition [6] 0.945% | RAM network inhibition [7] 5.49%
